A selection: hits, their analogues and other compounds. The true share with any hit is near 9.4%.
L major viab: reduces viability of Leishmania major promastigotes. resazurin fluorescence viability. inhibition, % at 10 µM. actives 9% (n = 200,000). AID 1063; in the data active = inhibition above about 50%;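 note: promastigotes grown with compound for 44 hours at 28 °C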
Beta apoptosis: blocks beta cell apoptosis | protection from apoptosis, % (test concentration not listed) | actives 0.8% (n = 300,000) | INS-1E cytokine-induced death, ATP luminescence, 48 h; percent of positive-control rescue, neutral wells zero;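 active = Every replicate reaches about 75%, or at least half do and their mean reaches it too, limit read from the data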;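 note: 0% = cytokine-treated negative control wells and 100% = positive control rescue; higher means more ATP so stronger rescue from cytokine killing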
Mdm2-MdmX inh: disrupts the human Mdm2-MdmX interaction. inhibition, % at 8 µM. SaOS-2 split-luciferase Mdm2/MdmX complementation, luminescence. actives 3% (n = 330,000). AID 485346;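 active = inhibition of at least 50% at 8 µM in the primary screen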
CSC inhib: cancer stem cell inhibition | cancer stem cell-like cells viability, luminescence | inhibition, % at 7.5 µM | actives 1.1% (n = 300,000) | AID 2717; in the data active = inhibition above about 75%; tested in HMLE shEcad cells
SKKanGAS inh: inhibitors of SKKanGAS S. pyogenes growth in kanamycin (SK-promoter or general growth effect) | actives 1.3% (n = 300,000) | BacTiter-Glo, 6 h | inhibition, % at 7.5 µM;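 active = mean replicate score, as percent of positive control median, at least 50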;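 note: strain carries kanamycin resistance gene driven by streptokinase promoter and grows in 40 µg/ml kanamycin; loss of luminescence reflects streptokinase promoter inhibition or plain growth inhibition; 0% = median of DMSO wells and 100% = positive control at its reference dose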
T cruzi repl: blocks replication of Trypanosoma cruzi; actives 1.4% (n = 300,000); inhibition, % (no concentration beside the values); T. cruzi beta-gal in NIH3T3, luminescence, 90 h;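 active = mean inhibition across valid replicates above about 55%, limit read from the data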;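 note: signal also drops with host cell toxicity which is not excluded here; 0% = plate median of DMSO wells and 100% = zero luminescence signal; higher percent means less beta-gal luminescence so fewer parasites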
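assay system = mouse NIH/3T3 fibroblasts infected with β-gal-expressing T. cruzi Tulahuen C4 | input = 5,000 NIH/3T3 host cells per well | buffer or medium = DMEM plus 2% FBS | timing = 3 h host attachment, then at least 90 h co-culture | measured by = GalScreen luminescence, 60 min | evaluation = luminescence reflecting intracellular parasite burden, expressed as percent inhibition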
Mdm2 MdmX conf: human Mdm2/MdmX binding inhibition, confirmed. luminescent assay. AID 489028. inhibition, % at 8 µM. actives 55% (n = 10,000). shares compounds with Mdm2-MdmX inh; in the data active = inhibition above about 40%
FLuc counter: full-length luciferase inhibition in Mdm2/MdmX counter-screen; shares compounds with Mdm2-MdmX inh; SaOS-2 full-length luciferase counterscreen, luminescence; inhibition, % at 8 µM; actives 77% (n = 6,200); AID 504607;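 active = mean inhibition at 8 µM reaching about 37%, which flags the compound as non-specific, limit read from the data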;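 note: p53-null SaOS-2 cells with luciferase driven by a doxycycline-inducible promoter; compound on cells about two nights before reading with doxycycline added after day one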
The depositor's hits bear a star; ? = inconclusive; . = not tested or not shown.

SMILES	L major viab	Beta apoptosis	Mdm2-MdmX inh	CSC inhib	SKKanGAS inh	T cruzi repl	Mdm2 MdmX conf	FLuc counter
Cc1cc(Nc2nc3ccccc3[nH]c2=O)n(-c2ccccc2)n1	11.2	-11.9	39.5	9.0	.	.	.	.
C=CCNC(=O)c1ccc(CN(c2ccc(OCC)cc2)S(=O)(=O)c2ccc(C)cc2)cc1	.	-1.1	50.0	64.1	4.8	38.0	39.8	49.6*
Cc1ccc(S(=O)(=O)NCCC(=O)NCC(c2cccs2)N2CCOCC2)cc1 (centres undefined)	.	.	5.8	-11.3	-11.4	-5.4	.	.
O=C(CCc1nnc(Cc2ccc(-c3ccccc3)cc2)o1)NCCc1cccnc1	5.0	-5.6	19.0	-8.4	-2.6	7.7	.	.
O=C(NC1CCN(Cc2ccccc2)CC1)c1ccc(N2CC3CC(C2)c2cccc(=O)n2C3)c([N+](=O)[O-])c1 (centres undefined)	-4.8	1.8	-11.8	-7.2	-5.0	1.8	.	.
Cc1cc(O)c(C(=O)/C=C/c2cccc([N+](=O)[O-])c2)c(=O)o1	.	-10.0	12.8	9.6	8.0	-3.1	.	.
O=C1/C(=C/c2cccc(Br)c2)SC(=S)N1CCC(=O)N(CCO)c1ccccc1	.	-33.5	51.9*	47.0	19.1	-0.5	11.2	.
CC(Oc1cccc(Br)c1)C(=O)NNC(=O)c1ccccn1 (centres undefined)	.	53.9	71.7*	37.8	.	.	60.5*	35.8
COc1ccc(OC)c(N/C(=N/C(=S)Nc2ccccc2)Nc2nc(C)cc(C)n2)c1	.	2.5	38.0	8.3	13.3	14.0	.	.
CS(=O)(=O)Nc1cccc(-c2cn3c(n2)SCC3)c1	.	-12.0	14.6	-3.0	-3.3	-5.2	.	.
COc1cc(CNc2ccc3[nH]c(=O)[nH]c3c2)cc(Br)c1OCC(=O)NC(C)(C)C	5.0	-21.4	30.3	-5.1	2.8	-30.4	.	.
C/C(O)=C(\C#N)c1nc2ccccc2[nH]1	4.2	-5.0	-24.3	8.1	-3.8	-6.7	.	.
Cc1[nH]c2ccc(-c3nnc(SCC(=O)c4ccccc4F)o3)cc2c1C	0.3	-4.4	36.9	14.6	15.9	30.4	.	.
O=C(O)CCc1nn2c3ccccc3n(Cc3ccccc3F)c2nc1=O	-6.3	-2.5	22.0	5.6	-5.7	-7.3	.	.
Cc1ccc(S(=O)(=O)N(C)C)cc1NC(=O)COC(=O)CSc1ccccc1	.	-5.9	4.0	-7.2	21.8	-4.3	.	.
COc1cccc(C(=O)N/N=C(/c2ccccc2)c2ccccn2)c1	99.9*	100.9*	84.3*	20.3	55.7*	54.7*	78.7*	39.2*
Cc1ccc(NC(=O)CCN2CC(C)OC(C)C2)cc1C (centres undefined)	.	-1.8	0.5	-8.9	1.3	-6.0	.	.
CCOC(=O)c1ccc(NC(=O)Nc2cc(C)cc(C)n2)cc1	-3.4	11.6	50.3*	10.3	-9.9	-14.7	0.4	.
C[C@H]1CCC[C@@]2(O[C@@H](CCO)C[C@@H](O)[C@@H]2O)O1	.	0.5	8.9	9.4	1.8	-5.9	.	.
COC(=O)c1ccc(C(=O)N=c2sccn2C)cc1	.	1.9	-5.6	11.2	-2.2	-8.7	.	.
COc1cc(Nc2ccc(C)cc2)c([N+](=O)[O-])nc1[N+](=O)[O-]	14.9	50.2	52.5*	?	3.3	60.3*	42.1*	86.9*
CCOc1ccc(Br)cc1C1C(C(=O)OC)=C(N)Oc2cc(N(C)C)ccc21 (centres undefined)	100.1*	2.2	80.2*	55.7	-3.8	69.2*	54.7*	55.2*
COc1ccc(NS(=O)(=O)c2cc(NC(=O)c3ccc(=O)[nH]n3)ccc2C)cc1	.	5.9	52.3*	.	.	.	46.1*	64.6*
Cc1cc(=O)oc2cc(OCC(=O)N(C)C3CCS(=O)(=O)C3)c(Cl)cc12 (centres undefined)	.	-2.8	27.0	-9.4	-1.1	-7.9	.	.
CCOc1ccccc1CNC(=O)c1cc2oc3ccccc3c2n1CC	97.2*	5.9	93.0*	48.8	34.2	25.9	89.2*	25.6
SMILES	L major viab	Beta apoptosis	Mdm2-MdmX inh	CSC inhib	SKKanGAS inh	T cruzi repl	Mdm2 MdmX conf	FLuc counter
O=C(CSc1nc(NS(=O)(=O)c2ccccc2)cc(=O)[nH]1)Nc1ccc(F)cc1	0.5	.	-3.1	-5.5	3.9	-8.9	.	.
COc1ccc(-n2nnnc2SCC(=O)Nc2cc(OC)c([N+](=O)[O-])cc2C)cc1	-5.1	25.3	51.9*	0.7	-2.7	1.9	6.8	.
CCOC(=O)c1c(C)nc2sc(C(N)=O)c(N)c2c1-c1ccccc1	33.9	-8.7	12.9	7.2	0.8	0.7	.	.
Cc1ccc(C(=O)Nc2ccc(N3CCN(C)CC3)cc2)cc1C	.	.	-27.6	-10.9	-0.3	-10.8	.	.
Cc1ccccc1OCCc1c(C)[nH]c(=S)[nH]c1=O	-8.5	6.2	54.6*	-1.7	6.6	-63.4	62.1*	56.2*
CC1CN(CCCCOc2ccc(Cl)c3ccccc23)CC(C)O1 (centres undefined)	.	1.1	18.0	41.4	1.7	50.7	.	.
COc1ccc(-c2ccc3c(c2)S(=O)(=O)c2cccc(C(=O)NCc4cccc(OC(F)(F)F)c4)c2C3=O)cc1OC	.	10.6	72.8*	60.3	.	.	-3.0	.
CCOC(=O)C(=CNc1ccc2c(c1)CCN2C(C)=O)C(=O)OCC	.	-0.1	15.3	-6.8	-8.9	5.5	.	.
Cc1ccc(C(=O)O/N=C/c2c(N3CCOCC3)n(C)c3ccccc23)cc1	98.4*	98.8*	51.4*	-7.1	12.2	56.1*	40.5*	7.2
Cc1ccc(O)c(C(=O)/C=C/c2ccc3c(c2)OCCO3)c1	17.6	0.8	51.8*	25.9	-8.4	-7.8	24.1	.
COc1ccc(C(=O)NNC(=O)c2cc3ccccc3cc2O)cc1	.	0.9	50.4*	23.5	2.3	-6.1	38.8	.
Oc1cccc2ccc(Nc3ccccn3)nc12	100.5*	105.9*	71.9*	103.6*	39.3	62.3*	100.2*	52.0*
CN(C)c1ccc(C(=O)N=c2sccn2C)cc1[N+](=O)[O-]	.	-5.3	-46.3	-5.6	-5.6	17.2	.	.
COc1ccc(OC)c(-n2nnnc2SCC(=O)Nc2ccc3c(c2)OCCO3)c1	-1.9	1.3	81.9*	-3.1	1.3	-6.5	1.3	.
Cc1ccc(S(=O)(=O)/C(C#N)=C/c2c(Oc3ccc(Cl)cc3)nc3c(C)cccn3c2=O)cc1	76.9*	0.9	58.7*	5.3	1.8	3.0	8.0	.
O=C(N/N=C\c1c(O)ccc2ccccc12)c1cncc(Br)c1	.	87.5*	83.0*	98.2*	106.2*	65.4*	75.8*	26.8
Cc1nc(SCC(=O)Nc2ccc(S(=O)(=O)N3CCOCC3)cc2)c2c(C)c(C)sc2n1	.	10.5	81.9*	21.5	.	.	44.2*	28.6
